Experimental data of several laboratories.
Each line is one published result; the experiments were not run side by side.
Target: Rhodopsin kinase GRK1 (GRK1, Homo sapiens, UniProt Q15835)
One construct used (Q15835 1-563): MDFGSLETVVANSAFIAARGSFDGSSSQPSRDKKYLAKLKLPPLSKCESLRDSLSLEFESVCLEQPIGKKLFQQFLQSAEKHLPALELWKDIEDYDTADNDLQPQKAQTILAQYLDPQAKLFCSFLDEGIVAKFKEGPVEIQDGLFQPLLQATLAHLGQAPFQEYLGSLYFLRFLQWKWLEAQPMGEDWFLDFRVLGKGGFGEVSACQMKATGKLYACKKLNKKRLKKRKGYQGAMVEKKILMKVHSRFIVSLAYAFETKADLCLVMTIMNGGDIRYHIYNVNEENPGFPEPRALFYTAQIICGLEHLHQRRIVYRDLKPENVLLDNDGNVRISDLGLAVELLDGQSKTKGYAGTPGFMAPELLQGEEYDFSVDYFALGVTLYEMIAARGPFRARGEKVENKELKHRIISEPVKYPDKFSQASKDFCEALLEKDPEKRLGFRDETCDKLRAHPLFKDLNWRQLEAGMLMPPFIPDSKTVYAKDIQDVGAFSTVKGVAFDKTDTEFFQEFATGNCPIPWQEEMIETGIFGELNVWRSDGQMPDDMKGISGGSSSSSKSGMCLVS

`CCCCC(=O)Nc1ccc(-c2ccc3ncn(CCC)c(=O)c3c2)cn1` gave a remaining binding of 96% (binding; competition with immobilised ligand; 0.5 µM).
`CC(C)S(=O)(=O)c1ccc2nccc(Nc3ccc4sc(C5CCCC5)nc4c3)c2c1` has an activity vs control of 112% (enzyme activity; inhibitor; 1 µM).
`COc1ccc2oc(-c3ccc4nc(N)oc4c3)c/c(=N\c3ccccc3NC(=O)CCN)c2c1` gave a remaining binding of 98% (binding; 1 µM).
`CO[C@@H]1[C@H](N(C)C(=O)c2ccccc2)C[C@H]2O[C@]1(C)n1c3ccccc3c3c4c(c5c6ccccc6n2c5c31)C(=O)NC4` has an inhibition of 94% (enzyme activity; inhibitor; 1 µM).
With `C[C@H]1CC[C@H](n2c3cnccc3c3cnc(Nc4ccc5c(n4)CCN(C(=O)CO)C5)nc32)CC1` the remaining signal was 100% (cell-free assay; 1 µM).
The remaining binding of `C1=C/COCc2cc(ccc2OCCN2CCCC2)Nc2nccc(n2)-c2cccc(c2)COC/1` is reported as 94% (binding; 0.1 µM).
For `C=CC(=O)N1CCC([C@@H]2CCNc3c(C(N)=O)c(-c4ccc(Oc5ccccc5)cc4)nn32)CC1`, the inhibition was 34% (enzyme activity; inhibitor; 1 µM).
`COc1ccc2[nH]c3c4[nH]c5ccc(OC)cc5c4c4c(c3c2c1)C(=O)NC4=O` gave a remaining binding of 95% (binding; 1 µM).
